From ChEMBL document CHEMBL1123214, “(o- and p-Nitrobenzyloxycarbonyl)-5-fluorouracil derivatives as potential conjugated bioreductive alkylating agents” (1986)

Assays:
Type in all cases: functional
[1] = system: Mus musculus; assay: Compound was tested for the effect on the survival time of the mice bearing P388 leukemia at dose 100 mg/kg; ratio of survival time of treated and control
Outline: (§1)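 Ascites cells were taken from donor CDF₁ mice with 7-day growths, spun, diluted 10-fold in isotonic saline and set to 10⁷ cells/mL. About 10⁶ cells were given ip per mouse. Drug was homogenized in 20% aqueous Tween 80, made up in saline, and given ip once daily for 6 days from 24 h after implant. Vehicle controls were included. Read-out was survival time, as T/C × 100, with % weight change as toxicity.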

[2] = system: Mus musculus; assay: Compound was tested for the effect on the survival time of the mice bearing P388 leukemia at dose 80 mg/kg; outline: as §1
[3] = system: Mus musculus; assay: Compound was tested for the effect on the survival time of the mice bearing Sarcoma 180 ascites at dose of 10 mg/kg; ratio of survival time of treated and control; outline: as §1
[4] = system: Mus musculus; assay: Compound was tested for the effect on the survival time of the mice bearing P388 leukemia at dose 60 mg/kg; ratio of survival time of treated and control; outline: as §1
[5] = system: Mus musculus; assay: Compound was tested for the effect on the survival time of the mice bearing P388 leukemia at dose 100 mg/kg; outline: as §1
[6] = system: Mus musculus; assay: Compound was tested for the effect on the survival time of the mice bearing P388 leukemia at dose 200 mg/kg; ratio of survival time of treated and control; outline: as §1
[7] = system: Mus musculus; assay: Compound was tested for the effect on the survival time of the mice bearing Sarcoma 180 ascites at dose of 20 mg/kg; ratio of survival time of treated and control; outline: as §1
[8] = system: Mus musculus; assay: Compound was tested for the effect on the survival time of the mice bearing Sarcoma 180 ascites at dose of 40 mg/kg; outline: as §1
[9] = system: Mus musculus; assay: Compound was tested for the effect on the survival time of the mice bearing P388 leukemia at dose 200 mg/kg; outline: as §1
[10] = system: Mus musculus; assay: Compound was tested for the effect on the survival time of the mice bearing P388 leukemia at dose 60 mg/kg; outline: as §1
[11] = system: Mus musculus; assay: Compound was tested for the effect on the survival time of the mice bearing P388 leukemia at dose 20 mg/kg; outline: as §1
[12] = system: Mus musculus; assay: Compound was tested for the effect on the survival time of the mice bearing Sarcoma 180 ascites at dose of 10 mg/kg; outline: as §1
[13] = system: Mus musculus; assay: Compound was tested for the effect on the survival time of the mice bearing Sarcoma 180 ascites at dose of 40 mg/kg; ratio of survival time of treated and control; outline: as §1
[14] = system: Mus musculus; assay: Compound was tested for the effect on the survival time of the mice bearing P388 leukemia at dose 80 mg/kg; ratio of survival time of treated and control; outline: as §1
[15] = system: Mus musculus; assay: Compound was tested for the effect on the survival time of the mice bearing P388 leukemia at dose 40 mg/kg; ratio of survival time of treated and control; outline: as §1
[16] = system: Mus musculus; assay: Compound was tested for the effect on the survival time of the mice bearing P388 leukemia at dose 20 mg/kg; ratio of survival time of treated and control; outline: as §1
[17] = system: Mus musculus; assay: Compound was tested for the effect on the survival time of the mice bearing Sarcoma 180 ascites at dose of 20 mg/kg; outline: as §1
[18] = system: Mus musculus; assay: Compound was tested for the effect on the survival time of the mice bearing P388 leukemia at dose 40 mg/kg; outline: as §1
[19] = system: Mus musculus; assay: Compound was tested for the effect on the survival time of the mice bearing P388 leukemia at dose 25 mg/kg; outline: as §1
[20] = system: Mus musculus; assay: Compound was tested for the effect on the survival time of the mice bearing P388 leukemia at dose 50 mg/kg; outline: as §1
[21] = system: Mus musculus; assay: Compound was tested for the effect on the survival time of the mice bearing P388 leukemia at dose 25 mg/kg; ratio of survival time of treated and control; outline: as §1
[22] = system: Mus musculus; assay: Compound was tested for the effect on the survival time of the mice bearing P388 leukemia at dose 50 mg/kg; ratio of survival time of treated and control; outline: as §1

Row | SMILES | T/C [1] | T/C [4] | Change in weight [5] [%] | Change in weight [10] [%] | Change in weight [19] [%] | Change in weight [20] [%] | T/C [21] | T/C [22] | also measured
1 | O=C(Cc1ccc([N+](=O)[O-])cc1)On1c(=O)[nH]cc(F)c1=O | 158 | 196 | -11.6 | -2.9 |  |  |  |  | Change in weight [2]: -5.8%; T/C [3]: 159; T/C [6]: 64; T/C [7]: 124; Change in weight [8]: -7.6%; Change in weight [9]: -10.7%; Change in weight [11]: 5.6%; Change in weight [12]: 9.6%; T/C [13]: 332; T/C [14]: 212; T/C [15]: 190; T/C [16]: 165; Change in weight [17]: 2.7%; Change in weight [18]: 0%
2 | O=c1c(F)cn(Cc2ccccc2[N+](=O)[O-])c(=O)n1Cc1ccccc1[N+](=O)[O-] | 86 |  | 22.4 |  | 17.8 | 15 | 90 | 88 | 
3 | O=c1c(F)cn(C2CCCO2)c(=O)n1Cc1ccccc1[N+](=O)[O-] (stereo not drawn) | 96 |  | 13.7 |  | 10.3 | 7.8 | 90 | 96 | 
4 | O=c1[nH]c(=O)n(Cc2ccccc2[N+](=O)[O-])cc1F | 88 |  | 20.8 |  | 13.3 | 10 | 90 | 92 | 
5 | O=C(Cc1ccc([N+](=O)[O-])cc1)On1cc(F)c(=O)n(OC(=O)Cc2ccc([N+](=O)[O-])cc2)c1=O |  | 149 |  | -5.5 |  |  |  |  | Change in weight [2]: -7.4%; T/C [14]: 158; T/C [15]: 136; Change in weight [18]: -2.7%
6 | O=c1[nH]cc(F)c(=O)[nH]1 [FLUOROURACIL] |  |  |  |  |  |  |  |  | T/C [7]: 277; Change in weight [11]: -12.5%; T/C [16]: 185; Change in weight [17]: -3.4%
7 | O=c1[nH]c(=O)n(C2CCCO2)cc1F (stereo not drawn) [TEGAFUR] |  | 100 |  | 12.2 |  |  |  |  | 
